Data reported in ChEMBL document CHEMBL4196119, “Quinoxaline-Based Linear HCV NS3/4A Protease Inhibitors Exhibit Potent Activity against Drug Resistant Variants” (ACS Med Chem Lett, 2018).

What was measured:
Hepatitis C virus [1] = experiment: Selectivity ratio of EC50 for HCV genotype 1b Con1 harboring HCV genotype 1a H77 NS3 D168A mutant infected in human HuH7 cells to EC50 for HCV genotype 1b Con1 harboring HCV genotype 1a H77 wild type NS3 infected in human HuH7 cells; type: functional, Hepacivirus hominis, isolate Con1
[2] = biological target: Hepatitis C virus serine protease, NS3/NS4A (Hepatitis C virus, UniProt A3EZI9+D2K2A8, R155K); experiment: Inhibition of HCV genotype 1a NS3/4A protease R155K mutant expressed in Escherichia coli BL21(DE3) using Ac-DE-Dap(QXL 520)-EE-Abu-psi-[COO]AS-C(5-FAMsp)-NH2 as substrate preincubated for 1 hr followed by substrate addition; set-up: species or system Hepatitis C virus subtype 1a
How it was run: (§1)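 Enzyme inhibition constants (Ki) were determined against GT1a NS3/4A protease in three forms: wild type, R155K and D168A.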

[3] = biological target: Hepatitis C virus serine protease, NS3/NS4A (Hepatitis C virus, UniProt A3EZI9+D2K2A8, D168A); experiment: Inhibition of HCV genotype 1a NS3/4A protease D168A mutant expressed in Escherichia coli BL21(DE3) using Ac-DE-Dap(QXL 520)-EE-Abu-psi-[COO]AS-C(5-FAMsp)-NH2 as substrate preincubated for 1 hr followed by substrate addition; set-up: species or system Hepatitis C virus subtype 1a; how it was run: as §1
Hepatitis C virus [4] = experiment: Selectivity ratio of EC50 for HCV genotype 1b Con1 harboring HCV genotype 1a H77 NS3 A156T mutant infected in human HuH7 cells to EC50 for HCV genotype 1b Con1 harboring HCV genotype 1a H77 wild type NS3 infected in human HuH7 cells; type: functional, Hepacivirus hominis, isolate Con1
Hepatitis C virus [5] = experiment: Selectivity ratio of EC50 for HCV genotype 1b Con1 harboring HCV genotype 1a H77 NS3 D168V mutant infected in human HuH7 cells to EC50 for HCV genotype 1b Con1 harboring HCV genotype 1a H77 wild type NS3 infected in human HuH7 cells; type: functional, Hepacivirus hominis, isolate Con1
Hepatitis C virus [6] = experiment: Selectivity ratio of EC50 for HCV genotype 1b Con1 harboring HCV genotype 1a H77 NS3 R155K mutant infected in human HuH7 cells to EC50 for HCV genotype 1b Con1 harboring HCV genotype 1a H77 wild type NS3 infected in human HuH7 cells; type: functional, Hepacivirus hominis, isolate Con1
[7] = biological target: Hepatitis C virus serine protease, NS3/NS4A (Hepatitis C virus, UniProt A3EZI9+D2K2A8); experiment: Inhibition of wild type HCV genotype 1a NS3/4A protease expressed in Escherichia coli BL21(DE3) using Ac-DE-Dap(QXL 520)-EE-Abu-psi-[COO]AS-C(5-FAMsp)-NH2 as substrate preincubated for 1 hr followed by substrate addition; set-up: species or system Hepatitis C virus subtype 1a; how it was run: as §1
Hepatitis C virus [8] = experiment: Antiviral activity against HCV genotype 1b Con1 harboring HCV genotype 1a H77 NS3 R155K mutant infected in human HuH7 cells assessed as inhibition of viral replication after 96 hrs by luciferase reporter gene assay; type: functional, organism-based, Hepacivirus hominis; settings: isolate Con1, Huh-7, 96 h
How it was run: (§2)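 Cell-based replicon antiviral assays against wild-type HCV and the R155K, A156T, D168A and D168V variants. Potency was expressed as EC50.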

Hepatitis C virus [9] = experiment: Antiviral activity against HCV genotype 1b Con1 harboring HCV genotype 1a H77 NS3 D168V mutant infected in human HuH7 cells assessed as inhibition of viral replication after 96 hrs by luciferase reporter gene assay; type: functional, organism-based, Hepacivirus hominis; settings: isolate Con1, Huh-7, 96 h; how it was run: as §2
Hepatitis C virus [10] = experiment: Antiviral activity against HCV genotype 1b Con1 harboring HCV genotype 1a H77 wild type NS3 infected in human HuH7 cells assessed as inhibition of viral replication after 96 hrs by luciferase reporter gene assay; type: functional, organism-based, Hepacivirus hominis; settings: isolate Con1, Huh-7, 96 h; how it was run: as §2
Hepatitis C virus [11] = experiment: Antiviral activity against HCV genotype 1b Con1 harboring HCV genotype 1a H77 NS3 A156T mutant infected in human HuH7 cells assessed as inhibition of viral replication after 96 hrs by luciferase reporter gene assay; type: functional, organism-based, Hepacivirus hominis; settings: isolate Con1, Huh-7, 96 h; how it was run: as §2
Hepatitis C virus [12] = experiment: Antiviral activity against HCV genotype 1b Con1 harboring HCV genotype 1a H77 NS3 D168A mutant infected in human HuH7 cells assessed as inhibition of viral replication after 96 hrs by luciferase reporter gene assay; type: functional, organism-based, Hepacivirus hominis; settings: isolate Con1, Huh-7, 96 h; how it was run: as §2

Compound	Ratio EC50 (Hepatitis C virus [1])	Ki [2] [nM]	Ki [3] [nM]	Ratio EC50 (Hepatitis C virus [4])	Ratio EC50 (Hepatitis C virus [5])	Ratio EC50 (Hepatitis C virus [6])	Ki [7] [nM]	EC50 (Hepatitis C virus [8]) [nM]	EC50 (Hepatitis C virus [9]) [nM]	EC50 (Hepatitis C virus [10]) [nM]	EC50 (Hepatitis C virus [11]) [nM]	EC50 (Hepatitis C virus [12]) [nM]
CCc1nc2ccc(OC)cc2nc1O[C@@H]1C[C@H]2C(=O)N[C@]3(C(=O)NS(=O)(=O)C4CC4)C[C@H]3/C=C\CCCCC[C@H](NC(=O)OC(C)(C)C)C(=O)N2C1	19	3.1	91	29	28	5.5	2	–	–	–	–	–
C=C[C@@H]1C[C@]1(NC(=O)[C@@H]1C[C@@H](Oc2nc3cc(OC)ccc3nc2C(F)(F)F)CN1C(=O)[C@@H](NC(=O)OC1CCCC1)C(C)(C)C)C(=O)NS(=O)(=O)C1(C)CC1	–	22	516	–	–	–	22	–	–	–	–	–
C=C[C@@H]1C[C@]1(NC(=O)[C@@H]1C[C@@H](Oc2nc3cc(OC)ccc3nc2CC)CN1C(=O)[C@@H](NC(=O)OC1CCCC1)C(C)(C)C)C(=O)NS(=O)(=O)C1CC1	–	15	350	–	–	–	9.8	–	–	–	–	–
C=C[C@@H]1C[C@]1(NC(=O)[C@@H]1C[C@@H]2CN1C(=O)[C@H](C(C)(C)C)NC(=O)O[C@@H]1C[C@H]1CCCCCc1nc3ccc(OC)cc3nc1O2)C(=O)NS(=O)(=O)C1(C)CC1	–	–	–	–	–	–	–	1.9	5.3	0.12	200	11
C=C[C@@H]1C[C@]1(NC(=O)[C@@H]1C[C@@H](Oc2nc3cc(OC)ccc3nc2C)CN1C(=O)[C@@H](NC(=O)OC1CCCC1)C(C)(C)C)C(=O)NS(=O)(=O)C1CC1	10	9.6	144	16	15	4.8	9.2	48	150	10	164	101
C=C[C@@H]1C[C@]1(NC(=O)[C@@H]1C[C@@H](Oc2nc3cc(OC)ccc3nc2C(C)C)CN1C(=O)[C@@H](NC(=O)OC1CCCC1)C(C)(C)C)C(=O)NS(=O)(=O)C1(C)CC1	–	43	1000	–	–	–	21	–	–	–	–	–
C=C[C@@H]1C[C@]1(NC(=O)[C@@H]1C[C@@H](Oc2nc3cc(OC)ccc3nc2C)CN1C(=O)[C@@H](NC(=O)OC(C)(C)C)C(C)(C)C)C(=O)NS(=O)(=O)C1CC1	–	8.5	290	–	–	–	18	–	–	–	–	–
C=C[C@@H]1C[C@]1(NC(=O)[C@@H]1C[C@@H](Oc2nc3cc(OC)ccc3nc2Cl)CN1C(=O)[C@@H](NC(=O)OC(C)(C)C)C(C)(C)C)C(=O)NS(=O)(=O)C1(C)CC1	4.8	3.8	119	16	1.9	1.6	6.1	10	12	6.3	100	30
C=C[C@@H]1C[C@]1(NC(=O)[C@@H]1C[C@@H](Oc2nc3cc(OC)ccc3nc2CC)CN1C(=O)[C@@H](NC(=O)OC(C)(C)C)C(C)(C)C)C(=O)NS(=O)(=O)C1CC1	>21	17	642	3	>21	2.1	19	50	> 500	24	73	> 500
C=C[C@@H]1C[C@]1(NC(=O)[C@@H]1C[C@@H](Oc2nc3cc(OC)ccc3nc2C(F)(F)F)CN1C(=O)[C@@H](NC(=O)OC(C)(C)C)C(C)(C)C)C(=O)NS(=O)(=O)C1(C)CC1	–	12	513	–	–	–	46	–	–	–	–	–
C=C[C@@H]1C[C@]1(NC(=O)[C@@H]1C[C@@H](Oc2nc3cc(OC)ccc3nc2Cl)CN1C(=O)[C@@H](NC(=O)OC(C)(C)C)C(C)(C)C)C(=O)NS(=O)(=O)C1CC1	5.8	2.2	128	16	1.8	1.5	7.8	10	12	6.6	107	38
C=C[C@@H]1C[C@]1(NC(=O)[C@@H]1C[C@@H](Oc2nc3cc(OC)ccc3nc2CC)CN1C(=O)[C@@H](NC(=O)OC1CCCC1)C(C)(C)C)C(=O)NS(=O)(=O)C1(C)CC1	–	13	145	–	–	–	6.9	–	–	–	–	–
C=C[C@@H]1C[C@]1(NC(=O)[C@@H]1C[C@@H](Oc2nc3cc(OC)ccc3nc2Cl)CN1C(=O)[C@@H](NC(=O)OC1CCCC1)C(C)(C)C)C(=O)NS(=O)(=O)C1(C)CC1	8.1	5.2	51	53	7.4	8.7	3.9	27	23	3.1	163	25
C=C[C@@H]1C[C@]1(NC(=O)[C@@H]1C[C@@H](Oc2nc3cc(OC)ccc3nc2C)CN1C(=O)[C@@H](NC(=O)OC(C)(C)C)C(C)(C)C)C(=O)NS(=O)(=O)C1(C)CC1	–	14	265	–	–	–	14	–	–	–	–	–
C=C[C@@H]1C[C@]1(NC(=O)[C@@H]1C[C@@H](Oc2nc3cc(OC)ccc3nc2C(C)C)CN1C(=O)[C@@H](NC(=O)OC(C)(C)C)C(C)(C)C)C(=O)NS(=O)(=O)C1CC1	–	49	1090	–	–	–	32	–	–	–	–	–
C=C[C@@H]1C[C@]1(NC(=O)[C@@H]1C[C@@H](Oc2nc3cc(OC)ccc3nc2C(C)C)CN1C(=O)[C@@H](NC(=O)OC(C)(C)C)C(C)(C)C)C(=O)NS(=O)(=O)C1(C)CC1	–	27	1180	–	–	–	29	–	–	–	–	–
C=C[C@@H]1C[C@]1(NC(=O)[C@@H]1C[C@@H](Oc2nc3cc(OC)ccc3nc2C(F)(F)F)CN1C(=O)[C@@H](NC(=O)OC1CCCC1)C(C)(C)C)C(=O)NS(=O)(=O)C1CC1	–	26	703	–	–	–	34	–	–	–	–	–
C=C[C@@H]1C[C@]1(NC(=O)[C@@H]1C[C@@H](Oc2nc3cc(OC)ccc3nc2C(F)(F)F)CN1C(=O)[C@@H](NC(=O)OC(C)(C)C)C(C)(C)C)C(=O)NS(=O)(=O)C1CC1	–	24	723	–	–	–	87	–	–	–	–	–
C=C[C@@H]1C[C@]1(NC(=O)[C@@H]1C[C@@H](Oc2nc3cc(OC)ccc3nc2C)CN1C(=O)[C@@H](NC(=O)OC1CCCC1)C(C)(C)C)C(=O)NS(=O)(=O)C1(C)CC1	10	10	140	19	13	6.2	7.1	28	59	4.5	87	45
C=C[C@@H]1C[C@]1(NC(=O)[C@@H]1C[C@@H](Oc2nc3cc(OC)ccc3nc2C(C)C)CN1C(=O)[C@@H](NC(=O)OC1CCCC1)C(C)(C)C)C(=O)NS(=O)(=O)C1CC1	–	55	985	–	–	–	17	–	–	–	–	–
C=C[C@@H]1C[C@]1(NC(=O)[C@@H]1C[C@@H](Oc2nc3cc(OC)ccc3nc2CC)CN1C(=O)[C@@H](NC(=O)OC(C)(C)C)C(C)(C)C)C(=O)NS(=O)(=O)C1(C)CC1	–	14	385	–	–	–	16	–	–	–	–	–
C=C[C@@H]1C[C@]1(NC(=O)[C@@H]1C[C@@H](Oc2nc3cc(OC)ccc3nc2Cl)CN1C(=O)[C@@H](NC(=O)OC1CCCC1)C(C)(C)C)C(=O)NS(=O)(=O)C1CC1	6.8	4.1	99	40	7.3	5.4	3.8	40	54	7.4	292	50
